Bioassay records as filed in PubChem BioAssay.
ERp5 block = inhibitors of ERp5-driven insulin aggregation, primary screen, biochemical, turbidity, absorbance 650 nm, single point; Protein disulfide-isomerase A6 (Homo sapiens), Q15084; 90 min; inhibition, % at 9.99 µM; hit rate 0.05% among 350,000;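 active means mean replicate inhibition above about 25%, with every replicate also reaching it, limit read from the data, passing the limit was not always enough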
Target sequence (Q15084 whole entry, looked up): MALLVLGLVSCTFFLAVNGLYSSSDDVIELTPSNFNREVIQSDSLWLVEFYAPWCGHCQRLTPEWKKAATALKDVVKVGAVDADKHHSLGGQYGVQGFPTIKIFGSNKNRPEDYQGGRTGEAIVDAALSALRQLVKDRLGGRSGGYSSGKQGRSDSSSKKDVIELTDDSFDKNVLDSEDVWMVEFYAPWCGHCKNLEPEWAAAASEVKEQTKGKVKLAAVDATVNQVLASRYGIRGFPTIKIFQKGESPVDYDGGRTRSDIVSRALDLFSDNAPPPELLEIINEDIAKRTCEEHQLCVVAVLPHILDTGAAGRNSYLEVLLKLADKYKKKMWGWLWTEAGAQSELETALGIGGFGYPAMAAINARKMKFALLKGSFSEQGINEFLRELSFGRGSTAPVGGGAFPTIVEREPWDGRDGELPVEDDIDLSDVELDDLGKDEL
S100A4 inh HTS = inhibitors of S100A4-myosin IIA peptide binding, primary screen, biochemical, fluorescence polarization, TAMRA-MyoIIA peptide | AID 652163, 2013 | inhibition, % at 10.7 µM | Protein S100-A4 (Homo sapiens), P26447 | hit rate 0.14% among 360,000;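 active means mean inhibition of at least 70% across replicates, with every replicate also reaching that level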
Target sequence (P26447 whole entry, looked up): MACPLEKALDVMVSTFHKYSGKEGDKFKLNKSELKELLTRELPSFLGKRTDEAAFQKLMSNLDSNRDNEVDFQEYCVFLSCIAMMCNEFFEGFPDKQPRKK
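Assay system: human S100A4 monomer with TAMRA-labelled myosin IIA peptide / Buffer or medium: Calcium-containing HEPES buffer, pH 7.2 / Reagent: TAMRA-labelled myosin IIA heavy-chain peptide probe, 5 nM / Compound: one dose per compound / Timing: polarization read 5 min after assay mix addition, stable 5–60 min / Benchmarks: neutral control DMSO, positive control TFP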
SIRT5 block = SIRT5 desuccinylase inhibitors, primary screen, biochemical, fluorescence imaging, single point, set 5; NAD-dependent protein deacylase sirtuin-5, mitochondrial (Homo sapiens), Q9NXA8; Purified SirT5, succinyl-peptide AMC, trypsin-coupled fluorescence; inhibition, % at 15 µM; hit rate 1.1% among 330,000; AID 652115, 2013; in the data active means inhibition above about 15%
PDI inh = inhibitors of human PDI, primary screen, biochemical, turbidity, single point, plate reader; inhibition, % at 10 µM; hit rate 0.052% among 350,000; PDI insulin aggregation turbidity, A650, 90 min;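 active means mean inhibition across replicates of 30% or more, whatever share of single replicates reach that level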
INS-1E GSIS act = GLuc luminescence reporter in INS-1E cells, primary screen for activators of glucose-dependent secretion of insulin. INS-1E GLuc reporter insulin secretion, 2-3 h. activation, % at 16.6 µM. hit rate 0.61% among 370,000;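 active means lowest replicate activation of at least 40%, so every replicate reaches that level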;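 further: 0% = median of neutral control wells and 100% = median of IBMX positive control wells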
* = called active by the depositor; / = no result shown. Only some compounds are listed: those with a hit (about 1.5% of all), similar ones and a draw of the others.

SMILES | ERp5 block | S100A4 inh HTS | SIRT5 block | PDI inh | INS-1E GSIS act
CC(=NO)C1CCC2C3CCC4=CC(=NO)CCC4(C)C3C(O)CC12C (stereo not drawn) | -2.8 | 1.9 | / | 2.2 | /
CCCCCCc1cc2cc(C(=O)Nc3ccc(OC)cc3)c(=O)oc2cc1O | 8.4 | -3.2 | -2.8 | 1.3 | 15.8
COc1ccc(-c2ccc3c(c2)[C@H]2[C@H](CCN2C(=O)Cc2cccnc2)[C@@H](CO)N3C)cc1 | 4.3 | -2.0 | 1.2 | / | 4.5
Cc1cc(C(=O)Nc2ccc3c(c2)C(=O)N(C)[C@H]2CC[C@@H](CC(=O)N[C@H](C)c4ccccc4)O[C@@H]2CO3)no1 | -6.9 | 0.7 | -6.2 | / | 4.0
C[C@H](CO)N1C[C@H](C)[C@@H](CN(C)Cc2ccc(-c3ccccc3)cc2)Oc2ccc(NS(=O)(=O)c3cccs3)cc2CC1=O | 0.3 | -25.4 | 18.2* | / | -16.3
C[C@@H]1CN([C@@H](C)CO)C(=O)c2cc(NC(=O)Nc3ccc4c(c3)OCO4)ccc2O[C@@H]1CN(C)Cc1ccccc1 | -3.2 | 11.8 | 3.3 | / | -10.4
CCS(=O)(=O)NCC[C@H]1CC[C@H](NC(=O)C2CCCCC2)[C@@H](CO)O1 | / | / | / | / | 2.7
O=C(C[C@H]1CC[C@@H]2[C@H](COC[C@@H](O)CN2C(=O)Nc2ccc(F)cc2)O1)NCCc1ccccc1 | -2.0 | 106.2* | 9.5 | / | -6.5
CC(C)c1c(O)c2c(n(-c3ccccc3)c1=O)CCCC2 | / | / | / | -0.6 | 60.5*
COc1ccc(Sc2ccc(/C=C3\C(=O)NN(c4ccccc4)C3=O)o2)cc1 | / | / | / | 4.7 | -20.3
Cc1ccc(S(=O)(=O)Nc2ccc3c(c2)CC(=O)N([C@H](C)CO)C[C@H](C)[C@@H](CN(C)S(=O)(=O)c2c(C)noc2C)O3)cc1 | 1.2 | -2.1 | 15.8* | / | -12.6
C[C@@H]1CN([C@H](C)CO)C(=O)c2cccc(NC(=O)c3nc4ccccc4s3)c2O[C@@H]1CN(C)Cc1ccc(C(F)(F)F)cc1 | -0.2 | -4.9 | 25.2* | / | 1.3
CCOC(=O)c1sc2nc(-c3ccccc3)ccc2c1N | / | / | / | -1.6 | 75.7*
F[B-](F)(F)COCc1ccccc1C#Cc1ccccc1 | -2.6 | 0.0 | -3.0 | / | 97.6*
COCC(=O)N1CCC2CC1c1cc(Cl)ccc12 (stereo not drawn) | -11.9 | -2.5 | 21.5* | 10.4 | 4.5
Cc1cccc(CNC(=O)Cn2ccc3cc(S(=O)(=O)N4CCCCCC4)ccc32)c1 | 9.4 | -2.0 | -0.6 | -0.1 | -18.4
COCC#Cc1cnc2c(c1)C(=O)N([C@@H](C)CO)C[C@H](C)[C@@H](CN(C)C(C)=O)O2 | 7.3 | 4.6 | 6.2 | / | 19.6
COC(=O)c1cc(=O)n(C2CC2)c(=NC2CC2)s1 | / | / | / | 15.3 | 76.1*
CC1CCN(CCCCOc2ccc([N+](=O)[O-])cc2)CC1 | -0.4 | -1.4 | -0.5 | -2.4 | 10.6
C[C@H](CO)N1C[C@H](C)[C@H](CN(C)S(=O)(=O)c2cccs2)OCCCC[C@H](C)Oc2ccc(NS(=O)(=O)c3cccs3)cc2C1=O | 1.9 | -2.2 | 3.2 | / | -20.2
COc1ccc(-c2ccc3c(c2)O[C@H](CN(C)Cc2ccccc2C(=O)O)[C@@H](C)CN([C@H](C)CO)S3(=O)=O)cc1 | -9.9 | -6.9 | -11.5 | / | -6.1
Nc1ccccc1C(=O)N=Nc1[nH]c(N)c2ccccc12 | -2.9 | -0.7 | 17.6* | 8.7 | 4.7
CN(C)C(CNC(=O)CCc1nc2cc(Cl)ccc2n(Cc2ccccc2)c1=O)c1ccccc1 (stereo not drawn) | -2.3 | 190.2* | -0.6 | -7.3 | 13.1
Cc1cccc(S(=O)(=O)N2CCCCN3[C@@H](CO)[C@@H](c4ccc(C#CC(C)C)cc4)[C@@H]3C2)c1 | -4.8 | -6.9 | 4.4 | / | 56.7*
O=C1CC(=O)Nc2cc(S(=O)(=O)NCc3cccs3)ccc2N1 | 0.3 | -0.3 | -2.8 | -9.0 | 41.4*
SMILES | ERp5 block | S100A4 inh HTS | SIRT5 block | PDI inh | INS-1E GSIS act
CCOC(=O)C1=C(C)N(c2ccccc2)C(=O)/C1=C\c1cccs1 | / | / | / | -1.5 | 88.3*
COc1cccc(CNC(=O)c2cccnc2Sc2ccccc2)c1 | -2.6 | -3.0 | 2.5 | -31.3 | 48.3*
O=c1c(OC2OC(CO)C(O)C(O)C2OC2OC(CO)C(O)C(O)C2O)c(-c2ccc(O)cc2)oc2cc(O)cc(O)c12 (stereo not drawn) | -1.0 | 11.4 | / | / | 12.6
COc1ccc(-c2nc(N)ncc2-c2ccc(OC)c(OC)c2)c(O)c1 | 2.9 | -2.6 | -3.2 | 2.1 | 48.7*
Cc1noc(C)c1S(=O)(=O)N(C)C[C@@H]1OCCCC[C@H](C)Oc2ccc(NC(=O)C3CCCCC3)cc2C(=O)N([C@H](C)CO)C[C@H]1C | -15.0 | 111.0* | 3.6 | / | -18.1
COc1ccc(-c2ccc(C#N)c(SCC(=O)NC3CC3)n2)cc1OC | -14.3 | -2.4 | / | -3.4 | /
C[C@]12c3[nH]c4ccc(Cl)cc4c3CCN1C(=O)[C@@H](CC(=O)NCc1cccc(C(F)(F)F)c1)C[C@@H]2C(=O)N1CCOCC1 | -2.4 | -6.8 | 39.8* | 20.3 | -40.0
C[C@H]1CN([C@@H](C)CO)S(=O)(=O)c2ccc(C#Cc3ccncc3)cc2O[C@@H]1CN(C)S(=O)(=O)c1ccc(F)cc1 | -1.6 | 0.1 | -2.0 | / | -49.5
Cc1cc(Cl)nc(Cl)c1C(=O)N1CCOCC1 | 0.8 | 1.0 | 22.2* | 2.4 | -2.3
COc1cc(/C=N/NC(=O)CNC(=O)c2cccs2)ccc1O | 6.9 | -3.8 | 1.6 | -11.8 | 45.9*
COc1ccc(C(=O)c2ccc(OC)c(OC)c2)cc1 | / | / | / | -1.1 | 55.9*
C[C@H](NC(=O)C[C@@H]1C[C@H]2c3cc(NC(=O)CN(C)C)ccc3O[C@H]2[C@H](CO)O1)c1ccccc1 | 0.3 | 1.2 | -0.3 | / | -2.2
C[C@H](CO)N1C[C@H](C)[C@@H](CN(C)C(=O)C2CCCCC2)OCCCC[C@H](C)Oc2ccc(NC(=O)Nc3ccc(F)cc3)cc2C1=O | 1.5 | -4.7 | 21.9* | / | -8.8
Cc1ccc(N2C(=O)c3ccccc3C2(O)c2ccccc2)cc1 (stereo not drawn) | -7.8 | 0.7 | / | 10.0 | /
NCCCCCc1cn([C@@H](CCC(=O)O)C(=O)NCCCCCCCCCCC(=O)N2CCNCC2)nn1 | -4.5 | -0.1 | -3.0 | 0.6 | 10.9
